# Assay results from ChEMBL document CHEMBL4024747, “Design, Synthesis, and Biological Activities of Vibsanin B Derivatives: A New Class of HSP90 C-Terminal Inhibitors” (J Med Chem, 2017).
# Active and inactive are the calls of the source. No cut-off for these calls is given here.
# Tests used:
# [1] = test system: MCF7; assay: Antiproliferative activity against human MCF7 cells assessed as reduction in cell viability after 48 hrs by MTT assay; type: functional, cell-based; settings: MCF7, 48 h
# [2] = test system: SK-BR-3; assay: Antiproliferative activity against human SKBR3 cells assessed as reduction in cell viability after 48 hrs by MTT assay; type: functional, cell-based; settings: SK-BR-3, 48 h
# [3] = target: Heat shock protein HSP 90-alpha (Homo sapiens) (UniProt P07900); assay: Inhibition of FITC-geldanamycin binding to human FLAG-tagged HSP90alpha N-terminal domain
# [4] = target: Heat shock protein HSP 90-beta (Homo sapiens) (UniProt P08238); assay: Inhibition of FITC-geldanamycin binding to human FLAG-tagged HSP90beta N-terminal domain
# [5] = test system: SMMC-7721; assay: Antiproliferative activity against human SMMC7721 cells assessed as reduction in cell viability after 48 hrs by MTT assay; type: functional, cell-based; settings: SMMC-7721, 48 h
# [6] = test system: A549; assay: Antiproliferative activity against human A549 cells assessed as reduction in cell viability after 48 hrs by MTT assay; type: functional, cell-based; settings: A549, 48 h
# [7] = test system: HL-60; assay: Antiproliferative activity against human HL60 cells assessed as reduction in cell viability after 48 hrs by MTT assay; type: functional, cell-based; settings: HL-60, 48 h
# [8] = test system: SW480; assay: Antiproliferative activity against human SW480 cells assessed as reduction in cell viability after 48 hrs by MTT assay; type: functional, cell-based; settings: SW480, 48 h
# [9] = species on record: Oryctolagus cuniculus; assay: Inhibition of HSP90 in rabbit reticulocyte lysate assessed as decrease in HSP90-dependant refolding of firefly luciferase at 10 uM after 30 mins by luciferase gene based assay
# Outline: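 Firefly luciferase heat-denatured at 41 °C for 10 min, then added with rabbit reticulocyte lysate to compounds at 10 μM. Renaturation at room temperature for 3 h; luciferin substrate added and luminescence read. Refolding expressed relative to DMSO; novobiocin at 500 μM as reference. Three independent experiments.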
# [10] = test system: HepG2; assay: Antiproliferative activity against human HepG2 cells assessed as reduction in cell viability after 48 hrs by MTT assay; type: functional, cell-based; settings: HepG2, 48 h
# [11] = test system: AGS; assay: Antiproliferative activity against human AGS cells assessed as reduction in cell viability after 48 hrs by MTT assay; type: functional, cell-based
# [12] = test system: HeLa; assay: Antiproliferative activity against human HeLa cells assessed as reduction in cell viability after 48 hrs by MTT assay; type: functional, cell-based
# [13] = test system: BT-474; assay: Antiproliferative activity against human BT474 cells assessed as reduction in cell viability after 48 hrs by MTT assay; type: functional, cell-based; settings: BT-474, 48 h
# [14] = species on record: Danio rerio; assay: Toxicity in 3 days post fertilized zebrafish embryo assessed as changes in embryonic phenotypes at 4 to 16 uM after 12 hrs; settings: in vivo
# [15] = Half life of compound in toluene at 110 degreeC by HPLC analysis; type: physicochemical
# Outline: (§1)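 Thermostability in toluene at 110 °C or 60 °C followed by HPLC; half-life estimated.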
# [16] = Drug metabolism in deionized water assessed as compound decomposition at 100 degreeC after 10 mins by HPLC analysis relative to control; type: physicochemical; settings: read-out: Drug metabolism
# Outline: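 Thermostability determined by HPLC after heating in deionized water at 100 °C for 10 min; decomposition recorded in percent.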
# [17] = Stability of compound in boiling ethyl alcohol by HPLC analysis; type: physicochemical
# [18] = Half life of compound in toluene at 60 degreeC by HPLC analysis; type: physicochemical; outline: as §1
# [19] = Drug degradation in pH 7.4 PBS at 37 degreeC after 12 hrs by HPLC analysis relative to control
# Outline: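 Solution stability determined by HPLC after incubation in PBS pH 7.4 at 37 °C for 12 h.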
# [20] = target: Luciferin 4-monooxygenase (Photinus pyralis) (UniProt P08659); assay: Inhibition of firefly luciferase activity using luciferin substrate at 10 uM after 30 mins by luminescence assay
# [21] = target: Heat shock protein HSP 90-beta (Homo sapiens) (UniProt P08238); assay: Binding affinity to human FLAG-tagged HSP90beta C-terminal domain expressed in human 293T cells at 30 uM by Western blot analysis; type: cell-based
# Outline: (§2)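 Flag-tagged full-length HSP90β and its NTD, MD and CTD constructs expressed by transfection in 293T cells; lysates incubated with 30 μM biotin-ViB, captured on streptavidin-agarose beads, bound protein detected by Western blot.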
# [22] = target: Heat shock protein HSP 90-beta (Homo sapiens) (UniProt P08238); assay: Binding affinity to human FLAG-tagged HSP90beta middle domain expressed in human 293T cells at 30 uM by Western blot analysis; type: cell-based; outline: as §2
# [23] = target: Heat shock protein HSP 90-beta (Homo sapiens) (UniProt P08238); assay: Binding affinity to human FLAG-tagged HSP90beta N-terminal domain expressed in human 293T cells at 30 uM by Western blot analysis; type: cell-based; outline: as §2
# [24] = target: Heat shock protein HSP 90-beta (Homo sapiens) (UniProt P08238); assay: Binding affinity to human recombinant His-tagged HSP90beta-CTD expressed in Escherichia coli BL21(DE3) at 80 uM after 2 hrs in presence of 18-fluro vibsanin B by Western blot analysis
# [25] = target: Heat shock protein HSP 90-beta (Homo sapiens) (UniProt P08238); assay: Binding affinity to human recombinant His-tagged HSP90beta-CTD expressed in Escherichia coli BL21(DE3) at 80 uM after 2 hrs in presence of vibsanin B by Western blot analysis
# [26] = target: Heat shock protein HSP 90-beta (Homo sapiens) (UniProt P08238); assay: Binding affinity to human recombinant His-tagged HSP90beta-CTD expressed in Escherichia coli BL21(DE3) at 80 uM after 2 hrs by Western blot analysis
# [27] = target: Heat shock protein HSP 90-beta (Homo sapiens) (UniProt P08238); assay: Binding affinity to human recombinant His-tagged HSP90beta-CTD expressed in Escherichia coli BL21(DE3) at 80 uM after 2 hrs in presence of ViB-4-OH by Western blot analysis
# Sequence of Heat shock protein HSP 90-beta (Homo sapiens) (P08238 whole entry, the tested form may be a part): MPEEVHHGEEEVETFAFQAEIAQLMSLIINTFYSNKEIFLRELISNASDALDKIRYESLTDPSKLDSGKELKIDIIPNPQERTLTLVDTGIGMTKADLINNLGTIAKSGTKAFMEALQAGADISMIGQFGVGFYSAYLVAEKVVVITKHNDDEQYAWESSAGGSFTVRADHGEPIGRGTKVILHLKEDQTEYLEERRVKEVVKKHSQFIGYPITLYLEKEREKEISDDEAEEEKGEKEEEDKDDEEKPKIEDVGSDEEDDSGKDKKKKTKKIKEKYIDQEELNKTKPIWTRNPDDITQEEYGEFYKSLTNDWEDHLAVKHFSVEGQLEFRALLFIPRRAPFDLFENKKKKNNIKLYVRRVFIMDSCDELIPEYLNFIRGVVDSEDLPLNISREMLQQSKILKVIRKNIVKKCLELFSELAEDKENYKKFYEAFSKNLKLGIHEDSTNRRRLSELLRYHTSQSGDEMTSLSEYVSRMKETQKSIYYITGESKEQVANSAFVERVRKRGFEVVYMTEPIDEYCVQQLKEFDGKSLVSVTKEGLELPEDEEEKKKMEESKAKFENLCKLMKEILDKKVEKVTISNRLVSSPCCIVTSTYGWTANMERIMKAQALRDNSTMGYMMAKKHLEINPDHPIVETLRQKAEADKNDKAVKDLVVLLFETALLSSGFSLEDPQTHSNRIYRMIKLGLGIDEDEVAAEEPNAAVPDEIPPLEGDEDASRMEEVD
# Sequence of Luciferin 4-monooxygenase (Photinus pyralis) (P08659 whole entry, the tested form may be a part): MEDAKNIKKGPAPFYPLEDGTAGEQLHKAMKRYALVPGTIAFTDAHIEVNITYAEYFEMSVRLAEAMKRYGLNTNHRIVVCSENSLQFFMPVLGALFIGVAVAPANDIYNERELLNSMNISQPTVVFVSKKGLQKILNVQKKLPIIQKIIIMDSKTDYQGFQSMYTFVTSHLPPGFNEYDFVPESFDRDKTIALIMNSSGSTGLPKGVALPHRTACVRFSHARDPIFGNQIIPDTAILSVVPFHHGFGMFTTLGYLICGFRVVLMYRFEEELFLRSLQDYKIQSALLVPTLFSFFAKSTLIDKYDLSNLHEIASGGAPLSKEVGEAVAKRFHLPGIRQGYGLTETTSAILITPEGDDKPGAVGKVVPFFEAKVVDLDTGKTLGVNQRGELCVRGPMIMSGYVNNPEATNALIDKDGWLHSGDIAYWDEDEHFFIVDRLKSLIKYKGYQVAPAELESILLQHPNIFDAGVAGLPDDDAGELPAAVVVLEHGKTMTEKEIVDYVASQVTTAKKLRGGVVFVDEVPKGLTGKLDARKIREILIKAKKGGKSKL
smiles,measurement,setting,value
CC(C)=CCC[C@]1(C)/C=C/[C@@H](OC(=O)C=C(C)C)[C@](C)(O)/C=C/C(=O)/C(CO)=C\C1 [VIBSANIN B],IC50,[1],2.85 µM
same,IC50,[2],9.19 µM
same,inhibition,[3],inactive
same,inhibition,[4],inactive
same,IC50,[5],3.25 µM
same,IC50,[6],3.46 µM
same,IC50,[7],2.64 µM
same,IC50,[8],2.65 µM
same,inhibition,[9],Active
same,IC50,[10],19.1 µM
same,IC50,[11],9.68 µM
same,IC50,[12],2.48 µM
same,IC50,[13],4.55 µM
same,Activity,[14],Toxic
same,half-life,[15],5 min
same,degraded at 10 min,[16],2.8%
same,Stability,[17],Stable
same,half-life,[18],9 min
same,Drug degradation,[19],4.92%
same,inhibition,[20],inactive
CC(C)=CCC[C@]1(C)/C=C/[C@@H](OC(=O)C=C(C)C)[C@](C)(O)/C=C/C(=O)/C(COC(=O)CNCc2cn(CCOCCOCCOC(=O)CCCC[C@@H]3SC[C@@H]4NC(=O)N[C@@H]43)nn2)=C\C1,Activity,[21],Active
same,Activity,[22],Active
same,Activity,[23],inactive
same,Activity,[24],inactive
same,Activity,[25],inactive
same,Activity,[26],Active
same,Activity,[27],Active
